biological target: L-lactate dehydrogenase A chain (Homo sapiens, UniProt P00338); experiment: Inhibition of human liver LDH5 using pyruvate as substrate and NADH as cofactor measured after 15 mins by fluorescence assay
Summary of the method: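 Purified human LDH isoform 5, forward reaction (pyruvate to lactate) in 100 mM phosphate buffer pH 7.4 with 200 μM pyruvate and 40 μM NADH. Seven concentrations from 500 to 0.7 μM, each in duplicate, DMSO not above 4%. NADH consumption read by fluorescence (ex 340, em 460 nm) after 15 min. Compound background fluorescence or quenching subtracted. IC50 from concentration–response curves.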

IC50, 191 µM:
COc1cc(/C=C/C(=O)OC[C@H]2O[C@H](O[C@]3(CO)O[C@H](CO)[C@@H](O)[C@@H]3OC(=O)/C=C/c3cc(OC)c(O)c(OC)c3)[C@H](O)[C@@H](O[C@@H]3O[C@H](CO)[C@@H](O)[C@H](O)[C@H]3O)[C@@H]2O)cc(OC)c1O

IC50, 90.4 µM:
COc1cc(/C=C/C(=O)OC[C@H]2O[C@H](O[C@]3(CO)O[C@H](CO)[C@@H](O)[C@@H]3OC(=O)/C=C/c3cc(OC)c(O)c(OC)c3)[C@H](O)[C@@H](O)[C@@H]2O)cc(OC)c1O

IC50, > 500 µM:
C[C@@H]1O[C@@H](OC[C@H]2O[C@@H](Oc3c(-c4ccc(O)c(O)c4)oc4cc(O)cc(O)c4c3=O)[C@H](O[C@@H]3OC[C@](O)(CO)[C@H]3O)[C@@H](O)[C@@H]2O)[C@H](O)[C@H](O)[C@H]1O
C[C@@H]1O[C@@H](OC[C@H]2O[C@@H](Oc3c(-c4ccc(O)c(O)c4)oc4cc(O)cc(O)c4c3=O)[C@H](O)[C@@H](O)[C@@H]2O)[C@H](O)[C@H](O)[C@H]1O [RUTIN]
CC(=O)OC[C@H]1O[C@H](O[C@]2(CO)O[C@H](COC(=O)c3ccccc3)[C@@H](O)[C@@H]2O)[C@H](O)[C@@H](O[C@@H]2O[C@H](CO)[C@@H](O)[C@H](O)[C@H]2O)[C@@H]1O
CC(=O)O[C@@H]1[C@H](O[C@@H]2OC[C@](O)(CO)[C@H]2O)[C@@H](O[C@@H]2O[C@@H](C)[C@H](O)[C@@H](O)[C@H]2O)[C@H](OC(=O)[C@]23CCC(C)(C)C[C@H]2C2=CC[C@@H]4[C@@]5(C)C[C@H](O)[C@H](O[C@@H]6O[C@H](CO)[C@@H](O)[C@H](O)[C@H]6O)[C@@](C)(C(=O)O)[C@@H]5CC[C@@]4(C)[C@]2(C)CC3)O[C@H]1C
COc1cc(/C=C/C(=O)OC[C@@]2(O)CO[C@@H](O[C@H]3[C@H](Oc4c(-c5ccc(O)c(O)c5)oc5cc(O)cc(O)c5c4=O)O[C@H](CO[C@@H]4O[C@@H](C)[C@H](O)[C@@H](O)[C@H]4O)[C@@H](O)[C@@H]3O)[C@@H]2O)ccc1O
C[C@@H]1O[C@@H](OC[C@H]2O[C@@H](Oc3c(-c4ccc(O)c(O)c4)oc4cc(O)cc(O)c4c3=O)[C@H](O[C@@H]3OC[C@](O)(COC(=O)c4ccccc4)[C@H]3O)[C@@H](O)[C@@H]2O)[C@H](O)[C@H](O)[C@H]1O
O=C(OC[C@H]1O[C@@](CO)(O[C@H]2O[C@H](CO)[C@@H](O)[C@H](O[C@@H]3O[C@H](CO)[C@@H](O)[C@H](O)[C@H]3O)[C@H]2O)[C@@H](O)[C@@H]1O)c1ccccc1
COc1cc(/C=C/C(=O)OC[C@@]2(O)CO[C@@H](O[C@H]3[C@H](Oc4c(-c5ccc(O)c(O)c5)oc5cc(O)cc(O)c5c4=O)O[C@H](CO[C@@H]4O[C@@H](C)[C@H](O)[C@@H](O)[C@H]4O)[C@@H](O)[C@@H]3O)[C@@H]2O)cc(OC)c1O
C[C@@H]1O[C@@H](OC[C@H]2O[C@@H](Oc3c(-c4ccc(O)c(O)c4)oc4cc(O)cc(O)c4c3=O)[C@H](O[C@@H]3OC[C@](O)(COC(=O)/C=C/c4ccc(O)cc4)[C@H]3O)[C@@H](O)[C@@H]2O)[C@H](O)[C@H](O)[C@H]1O

Reference: ChEMBL document CHEMBL4190259, “Constituents of Polygala flavescens ssp. flavescens and Their Activity as Inhibitors of Human Lactate Dehydrogenase” (J Nat Prod, 2017)
